Test [1] relates to Rattus norvegicus. The test can be described thus: Percentage of animals failing to emit 50 lever presses within 15 min in […] trained rats at a compound dose of 4 mg/kg. The test is classed as functional. Summed up: (§1)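 Two-lever drug discrimination in male Sprague–Dawley rats (200–220 g at start), trained against saline on LSD tartrate (0.08 mg/kg), DOI HCl (0.4 mg/kg) or LY293284 (0.025 mg/kg). FR50 food-pellet reinforcement, levers counterbalanced, 15-min sessions at 22–24 °C. %D is the share of tested rats not completing 50 lever presses within 15 min.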

Test [2] addresses T1, 5-hydroxytryptamine receptor 1A (Rattus norvegicus, UniProt P19327).
T1 sequence (P19327 whole entry): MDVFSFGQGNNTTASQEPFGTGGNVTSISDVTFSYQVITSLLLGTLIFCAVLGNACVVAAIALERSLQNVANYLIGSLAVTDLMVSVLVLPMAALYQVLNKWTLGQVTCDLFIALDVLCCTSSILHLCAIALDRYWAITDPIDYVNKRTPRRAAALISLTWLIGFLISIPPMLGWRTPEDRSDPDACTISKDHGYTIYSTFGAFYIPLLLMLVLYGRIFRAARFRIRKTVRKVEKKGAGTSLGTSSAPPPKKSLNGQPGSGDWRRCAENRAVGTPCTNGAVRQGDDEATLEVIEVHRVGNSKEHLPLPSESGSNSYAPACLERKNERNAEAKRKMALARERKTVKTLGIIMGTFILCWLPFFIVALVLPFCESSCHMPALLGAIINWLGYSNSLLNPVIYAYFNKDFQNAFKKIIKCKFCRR
The test can be described thus: Compound was tested for the displacement of [3H]-8-OH- DPAT from rat brain 5-hydroxytryptamine 1A receptor. Summed up: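 Pooled rat hippocampal membranes were preincubated at 37 °C. Buffer was 50 mM Tris HCl pH 7.4 with 0.5 mM Na2EDTA, 10 mM MgCl2, 0.1% Na ascorbate and pargyline. 200–400 μg protein was incubated with [3H]-8-OH-DPAT for 15 min at 37 °C, then GF/C filtered and scintillation counted. Nonspecific binding was defined with 10 μM 5-HT. Triplicate tubes.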

For test [3], the system named is Rattus norvegicus. The test is described as follows: Percentage of animals emitting >80% of lever presses in LSD trained rats at a compound dose of 25.3 uM/Kg. The test is classed as functional. Summed up:
(§2)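 Male Sprague–Dawley rats (200–220 g) in a two-lever, FR50 food-reinforced task. Rats were trained to discriminate saline from LSD tartrate (0.08 mg/kg), DOI HCl (0.4 mg/kg) or LY293284 (0.025 mg/kg) in 15-min sessions. %SDL is the share of rats making over 80% of presses on the drug lever. %D is the share failing to make 50 presses within 15 min. ED50 by Litchfield–Wilcoxon log-probit.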

The test system of test [4] is Rattus norvegicus. The test can be described thus: Percentage of animals failing to emit 50 lever presses within 15 min in LSD trained rats at a compound dose of 16 mg/kg. The test is classed as functional. Put shortly: as §2
The subject of test [5] is Rattus norvegicus. The test can be described thus: Percentage of animals emitting >80% of lever presses in LSD trained rats at a compound dose of 3.16 uM/Kg. The test is classed as functional. Summed up: as §2
Test [6] concerns Rattus norvegicus. The test is described as follows: Percentage of animals failing to emit 50 lever presses within 15 min in […] trained rats at a compound dose of 2 mg/kg. The test is classed as functional. Summed up:
as §1

The test system of test [7] is Rattus norvegicus. The test is described as follows: Percentage of animals failing to emit 50 lever presses within 15 min in LSD trained rats at a compound dose of 4.0 mg/kg. The test is classed as functional. Put shortly: as §1
Test [8] relates to Rattus norvegicus. The test is described as follows: Percentage of animals emitting >80% of lever presses in […] trained rats at a compound dose of 12.6 uM/Kg. The test is classed as functional. Put shortly:
as §2

Test [9] has as its system Rattus norvegicus. The test is described as follows: Percentage of animals emitting >80% of lever presses in […] trained rats at a compound dose of 25.3 uM/Kg. The test is classed as functional. Summed up: as §2

On to `CN(C)CCc1c[nH]c2sccc12`, for which the D in the test on Rattus norvegicus [1] came to 0%; in the test on Rattus norvegicus [4] it was 50%; in the test on Rattus norvegicus [6], 0%; in the test with Rattus norvegicus [7], 0%. In addition, in test [2], the Ki came out at 184 nM. In addition, the SDL with Rattus norvegicus [3] is 9%; with Rattus norvegicus [5], 7.7%; in the test with Rattus norvegicus [8], 67%; in the test with Rattus norvegicus [9], 58%.
